Columns and labels:
Settings in all cases: stereoisomer not certain
[1] = molecular target: T1, OR10A3 (Homo sapiens) (UniProt P58181)
T1 sequence (whole entry): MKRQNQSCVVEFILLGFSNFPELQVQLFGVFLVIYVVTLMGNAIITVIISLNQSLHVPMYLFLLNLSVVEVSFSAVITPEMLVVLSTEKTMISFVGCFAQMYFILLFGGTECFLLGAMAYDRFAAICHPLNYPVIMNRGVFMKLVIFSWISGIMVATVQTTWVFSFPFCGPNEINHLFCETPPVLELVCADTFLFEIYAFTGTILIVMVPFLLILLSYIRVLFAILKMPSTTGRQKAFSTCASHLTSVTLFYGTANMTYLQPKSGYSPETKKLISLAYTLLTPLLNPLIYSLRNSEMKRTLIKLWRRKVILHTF
Summary of the method: (§1)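 Transient luciferase assays in mammalian cell lines were common, though methods varied by source. The values come from published papers and their supplementary material, with extra details from the original authors when needed. Responsive refers to a measured signal the original authors judged statistically different from baseline, and non-responsive (inactive) to the remainder.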

[2] = molecular target: T2, OR10A4 (Homo sapiens) (UniProt Q9H209)
T2 sequence (whole entry): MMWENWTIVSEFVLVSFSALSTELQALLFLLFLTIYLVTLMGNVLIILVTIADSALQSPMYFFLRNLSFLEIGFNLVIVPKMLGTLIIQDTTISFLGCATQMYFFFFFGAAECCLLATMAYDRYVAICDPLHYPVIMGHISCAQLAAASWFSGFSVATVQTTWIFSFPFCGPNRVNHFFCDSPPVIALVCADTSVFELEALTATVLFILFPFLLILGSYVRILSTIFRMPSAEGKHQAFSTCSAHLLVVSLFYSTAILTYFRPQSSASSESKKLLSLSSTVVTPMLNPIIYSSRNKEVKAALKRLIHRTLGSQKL
Summary of the method: as §1

[3] = molecular target: T3, OR10A5 (Homo sapiens) (UniProt Q9H207)
T3 sequence (whole entry): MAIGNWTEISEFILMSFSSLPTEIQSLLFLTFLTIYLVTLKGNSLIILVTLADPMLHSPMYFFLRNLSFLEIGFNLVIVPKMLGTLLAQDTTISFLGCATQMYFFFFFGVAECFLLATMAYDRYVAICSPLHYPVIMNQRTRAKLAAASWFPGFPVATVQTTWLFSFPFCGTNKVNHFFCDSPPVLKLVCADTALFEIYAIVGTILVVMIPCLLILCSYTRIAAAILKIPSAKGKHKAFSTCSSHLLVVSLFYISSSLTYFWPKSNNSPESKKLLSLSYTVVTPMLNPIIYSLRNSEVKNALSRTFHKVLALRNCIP
Summary of the method: as §1

[4] = molecular target: T4, OR10A6 (Homo sapiens) (UniProt Q8NH74)
T4 sequence (whole entry): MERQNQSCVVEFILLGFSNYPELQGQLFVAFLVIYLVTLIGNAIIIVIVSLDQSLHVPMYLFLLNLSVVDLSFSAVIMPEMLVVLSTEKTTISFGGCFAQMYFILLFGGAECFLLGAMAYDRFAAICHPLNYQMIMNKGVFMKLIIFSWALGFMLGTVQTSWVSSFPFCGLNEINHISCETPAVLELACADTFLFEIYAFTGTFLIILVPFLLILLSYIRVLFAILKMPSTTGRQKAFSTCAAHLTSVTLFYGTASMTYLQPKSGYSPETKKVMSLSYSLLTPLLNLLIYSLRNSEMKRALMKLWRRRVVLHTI
Summary of the method: as §1

[5] = molecular target: T5, OR10A7 (Homo sapiens) (UniProt Q8NGE5)
T5 sequence (whole entry): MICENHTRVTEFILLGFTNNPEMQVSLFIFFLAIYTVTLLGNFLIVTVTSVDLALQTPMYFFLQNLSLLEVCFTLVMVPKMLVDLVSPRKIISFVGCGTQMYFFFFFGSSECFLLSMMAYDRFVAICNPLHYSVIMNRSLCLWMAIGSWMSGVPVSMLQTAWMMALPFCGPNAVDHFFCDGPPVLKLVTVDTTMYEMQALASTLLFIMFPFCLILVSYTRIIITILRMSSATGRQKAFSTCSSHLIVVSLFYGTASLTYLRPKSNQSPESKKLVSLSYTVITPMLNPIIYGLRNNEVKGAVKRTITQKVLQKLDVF
Summary of the method: as §1

[6] = molecular target: T6, OR10AD1 (Homo sapiens) (UniProt Q8NGE0)
T6 sequence (whole entry): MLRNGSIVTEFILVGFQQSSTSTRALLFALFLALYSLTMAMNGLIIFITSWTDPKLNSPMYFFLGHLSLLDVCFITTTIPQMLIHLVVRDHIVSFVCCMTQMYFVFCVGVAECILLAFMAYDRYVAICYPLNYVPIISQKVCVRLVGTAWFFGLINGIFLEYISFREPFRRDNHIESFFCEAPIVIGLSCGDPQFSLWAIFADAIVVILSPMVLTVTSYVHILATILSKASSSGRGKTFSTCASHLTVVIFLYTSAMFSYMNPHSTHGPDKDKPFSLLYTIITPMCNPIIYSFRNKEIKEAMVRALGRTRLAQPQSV
Summary of the method: as §1

[7] = molecular target: T7, OR10AG1 (Homo sapiens) (UniProt Q8NH19)
T7 sequence (whole entry): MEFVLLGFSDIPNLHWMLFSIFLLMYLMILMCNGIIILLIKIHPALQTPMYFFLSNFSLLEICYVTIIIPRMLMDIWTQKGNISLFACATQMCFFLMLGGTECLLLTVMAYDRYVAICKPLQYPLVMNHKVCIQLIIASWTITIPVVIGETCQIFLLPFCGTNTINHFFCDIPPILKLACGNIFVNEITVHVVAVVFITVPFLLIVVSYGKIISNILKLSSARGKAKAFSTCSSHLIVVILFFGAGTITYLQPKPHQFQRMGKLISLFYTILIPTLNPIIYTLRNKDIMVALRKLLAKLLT
Summary of the method: as §1

[8] = molecular target: T8, OR10C1 (Homo sapiens) (UniProt Q96KK4)
T8 sequence (whole entry): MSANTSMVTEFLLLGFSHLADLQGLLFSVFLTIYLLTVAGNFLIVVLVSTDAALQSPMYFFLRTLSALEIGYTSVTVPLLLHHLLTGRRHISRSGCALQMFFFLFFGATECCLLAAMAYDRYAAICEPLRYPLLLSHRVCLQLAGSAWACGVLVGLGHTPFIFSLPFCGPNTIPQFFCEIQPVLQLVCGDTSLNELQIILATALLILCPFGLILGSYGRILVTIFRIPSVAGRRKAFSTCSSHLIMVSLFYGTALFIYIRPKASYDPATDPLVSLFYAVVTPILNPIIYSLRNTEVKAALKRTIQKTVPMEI
Summary of the method: as §1

[9] = molecular target: T9, OR10D3 (Homo sapiens) (UniProt Q8NH80)
T9 sequence (whole entry): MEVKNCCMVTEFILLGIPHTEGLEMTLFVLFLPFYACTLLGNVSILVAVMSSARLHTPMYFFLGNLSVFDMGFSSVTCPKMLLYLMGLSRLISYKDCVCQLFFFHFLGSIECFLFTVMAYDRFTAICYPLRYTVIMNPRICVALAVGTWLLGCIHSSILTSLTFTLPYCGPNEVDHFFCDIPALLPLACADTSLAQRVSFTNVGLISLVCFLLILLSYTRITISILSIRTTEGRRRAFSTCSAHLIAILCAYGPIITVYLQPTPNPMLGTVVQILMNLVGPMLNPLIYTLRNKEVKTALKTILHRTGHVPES
Summary of the method: as §1

[10] = molecular target: T10, OR10G2 (Homo sapiens) (UniProt Q8NGC3)
T10 sequence (whole entry): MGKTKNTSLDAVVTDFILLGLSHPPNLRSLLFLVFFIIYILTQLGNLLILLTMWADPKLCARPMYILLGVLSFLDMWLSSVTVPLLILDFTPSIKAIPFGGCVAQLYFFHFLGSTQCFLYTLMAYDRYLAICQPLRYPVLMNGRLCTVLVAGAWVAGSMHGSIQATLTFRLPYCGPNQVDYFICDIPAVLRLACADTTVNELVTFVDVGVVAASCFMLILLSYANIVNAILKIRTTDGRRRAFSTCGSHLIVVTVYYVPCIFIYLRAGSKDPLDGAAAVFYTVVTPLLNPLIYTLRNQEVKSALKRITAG
Summary of the method: as §1

[11] = molecular target: T11, OR10G3 (Homo sapiens) (UniProt Q8NGC4)
T11 sequence (whole entry): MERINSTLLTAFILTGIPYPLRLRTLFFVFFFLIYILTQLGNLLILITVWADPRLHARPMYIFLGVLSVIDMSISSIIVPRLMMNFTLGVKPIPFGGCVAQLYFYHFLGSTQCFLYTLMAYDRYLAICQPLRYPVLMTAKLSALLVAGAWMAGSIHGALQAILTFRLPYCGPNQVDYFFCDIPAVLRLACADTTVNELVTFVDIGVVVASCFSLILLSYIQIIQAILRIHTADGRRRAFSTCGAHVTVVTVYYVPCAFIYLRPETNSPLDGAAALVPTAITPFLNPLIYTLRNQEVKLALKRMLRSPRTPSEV
Summary of the method: as §1

[12] = molecular target: T12, OR10G4 (Homo sapiens) (UniProt Q8NGN3)
T12 sequence (whole entry): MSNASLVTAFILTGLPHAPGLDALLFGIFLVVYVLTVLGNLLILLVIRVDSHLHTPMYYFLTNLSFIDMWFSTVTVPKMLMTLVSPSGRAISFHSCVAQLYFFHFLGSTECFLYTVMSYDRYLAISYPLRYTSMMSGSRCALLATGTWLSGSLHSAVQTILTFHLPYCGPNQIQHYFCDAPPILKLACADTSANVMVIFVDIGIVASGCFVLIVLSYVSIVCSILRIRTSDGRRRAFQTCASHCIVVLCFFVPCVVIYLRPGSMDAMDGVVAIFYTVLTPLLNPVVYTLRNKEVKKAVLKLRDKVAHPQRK
Summary of the method: as §1

[13] = molecular target: T13, OR10G6 (Homo sapiens) (UniProt Q8NH81)
T13 sequence (whole entry): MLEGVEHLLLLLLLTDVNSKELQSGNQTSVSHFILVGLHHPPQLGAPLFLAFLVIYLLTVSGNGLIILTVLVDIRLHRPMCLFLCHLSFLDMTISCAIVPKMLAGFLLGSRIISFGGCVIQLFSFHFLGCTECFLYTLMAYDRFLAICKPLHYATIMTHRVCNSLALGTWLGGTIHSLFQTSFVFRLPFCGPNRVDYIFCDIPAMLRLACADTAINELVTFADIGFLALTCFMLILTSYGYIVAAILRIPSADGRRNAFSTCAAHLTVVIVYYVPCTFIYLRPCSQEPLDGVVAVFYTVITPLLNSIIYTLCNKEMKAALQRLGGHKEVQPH
Summary of the method: as §1

[14] = molecular target: T14, OR10G7 (Homo sapiens) (UniProt Q8NGN6)
T14 sequence (whole entry): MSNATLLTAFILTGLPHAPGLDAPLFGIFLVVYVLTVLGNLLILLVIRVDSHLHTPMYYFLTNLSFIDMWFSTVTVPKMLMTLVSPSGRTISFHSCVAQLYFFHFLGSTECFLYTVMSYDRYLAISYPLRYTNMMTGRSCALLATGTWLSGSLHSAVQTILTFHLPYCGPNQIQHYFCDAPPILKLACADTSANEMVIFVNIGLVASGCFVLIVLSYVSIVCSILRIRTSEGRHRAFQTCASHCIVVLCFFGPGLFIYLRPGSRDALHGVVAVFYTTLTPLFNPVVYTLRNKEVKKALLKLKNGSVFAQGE
Summary of the method: as §1

[15] = molecular target: T15, OR10G8 (Homo sapiens) (UniProt Q8NGN5)
T15 sequence (whole entry): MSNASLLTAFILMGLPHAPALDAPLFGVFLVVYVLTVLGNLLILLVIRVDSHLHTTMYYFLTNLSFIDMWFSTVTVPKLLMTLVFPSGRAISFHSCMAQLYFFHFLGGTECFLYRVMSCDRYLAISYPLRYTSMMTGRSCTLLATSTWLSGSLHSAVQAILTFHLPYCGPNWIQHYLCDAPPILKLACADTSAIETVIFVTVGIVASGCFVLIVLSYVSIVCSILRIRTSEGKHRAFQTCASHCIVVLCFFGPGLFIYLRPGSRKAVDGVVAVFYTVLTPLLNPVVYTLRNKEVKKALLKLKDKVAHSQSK
Summary of the method: as §1

[16] = molecular target: T16, OR10G9 (Homo sapiens) (UniProt Q8NGN4)
T16 sequence (whole entry): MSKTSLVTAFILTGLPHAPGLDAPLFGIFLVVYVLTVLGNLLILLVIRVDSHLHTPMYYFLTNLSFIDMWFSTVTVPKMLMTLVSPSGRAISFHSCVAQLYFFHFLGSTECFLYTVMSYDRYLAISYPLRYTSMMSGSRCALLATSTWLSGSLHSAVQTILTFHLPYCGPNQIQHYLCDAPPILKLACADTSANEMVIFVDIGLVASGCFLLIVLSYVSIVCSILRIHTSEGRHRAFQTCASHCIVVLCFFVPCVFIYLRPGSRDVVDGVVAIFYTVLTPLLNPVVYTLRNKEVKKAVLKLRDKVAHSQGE
Summary of the method: as §1

[17] = molecular target: T17, OR10H1 (Homo sapiens) (UniProt Q9Y4A9)
T17 sequence (whole entry): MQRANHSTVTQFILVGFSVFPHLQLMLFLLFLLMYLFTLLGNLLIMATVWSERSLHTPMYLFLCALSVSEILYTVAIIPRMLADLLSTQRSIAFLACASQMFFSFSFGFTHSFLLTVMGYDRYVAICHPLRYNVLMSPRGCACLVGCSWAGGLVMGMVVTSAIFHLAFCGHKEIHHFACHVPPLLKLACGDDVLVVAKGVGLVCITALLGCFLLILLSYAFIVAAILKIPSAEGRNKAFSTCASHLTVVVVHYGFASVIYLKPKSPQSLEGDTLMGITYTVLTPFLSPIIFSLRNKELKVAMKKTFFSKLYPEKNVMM
Summary of the method: as §1

[18] = molecular target: T18, OR10H2 (Homo sapiens) (UniProt O60403)
T18 sequence (whole entry): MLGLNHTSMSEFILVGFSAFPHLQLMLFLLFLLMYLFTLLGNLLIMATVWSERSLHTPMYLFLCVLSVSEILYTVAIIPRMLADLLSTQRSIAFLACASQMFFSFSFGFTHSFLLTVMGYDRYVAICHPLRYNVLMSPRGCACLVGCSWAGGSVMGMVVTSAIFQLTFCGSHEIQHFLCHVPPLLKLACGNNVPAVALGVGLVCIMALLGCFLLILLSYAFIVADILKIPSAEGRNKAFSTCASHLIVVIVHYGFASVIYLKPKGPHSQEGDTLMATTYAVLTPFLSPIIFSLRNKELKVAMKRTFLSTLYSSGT
Summary of the method: as §1

[19] = molecular target: T19, OR10H3 (Homo sapiens) (UniProt O60404)
T19 sequence (whole entry): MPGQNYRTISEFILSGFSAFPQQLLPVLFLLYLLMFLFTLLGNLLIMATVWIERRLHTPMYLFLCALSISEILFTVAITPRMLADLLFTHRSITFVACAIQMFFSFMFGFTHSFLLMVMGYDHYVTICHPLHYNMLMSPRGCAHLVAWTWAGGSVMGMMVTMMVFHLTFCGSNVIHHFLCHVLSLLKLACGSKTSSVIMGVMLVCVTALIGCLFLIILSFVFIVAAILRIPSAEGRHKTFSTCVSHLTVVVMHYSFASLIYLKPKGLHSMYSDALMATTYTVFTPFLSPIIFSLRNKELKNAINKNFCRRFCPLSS
Summary of the method: as §1

Measured: odorant receptor agonist call;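 note: active if original authors judged signal statistically different from baseline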

CCCCC(S)C(C)CO (centres undefined)
inactive: all assays above

— the M2OR odorant receptor database
